# Rows were chosen to be rich in hits. Some 2.9% of all compounds tested hit in one or more screens of this group.
# TRPC6 inh: inhibitors of mouse TRPC6 channel; HEK293-TRPC6, membrane potential dye, ACh-evoked depolarization; hits give low values; B-score at 10 µM; actives 1.1% (n = 310,000); AID 2553;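 active = B-score under library mean minus 3 SD, initial fluorescence not abnormally high, positive integrated signal ratio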;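 also: B-score derived from integrated fluorescence ratio over the kinetic read; more negative B-score means stronger inhibition of depolarization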
# Kir21 block: Kir2.1 (mouse) channel inhibition; P35561; B-score at 10 µM; actives 0.85% (n = 310,000); HEK293-Kir2.1, FluxOR thallium flux fluorescence; hits give low values;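 active = fluorescence ratio B-score at or below minus 3 SD of library scores, with starting-brightness B-score within 2 SD, cut at about -4.2 in these data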;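 also: channel flux triggered by added potassium and thallium sulfate stimulus; B-score of peak minus minimum fluorescence over baseline after thallium stimulus; more negative B-score means stronger Kir2.1 block with less thallium influx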
# Target sequence (P35561 whole entry, looked up): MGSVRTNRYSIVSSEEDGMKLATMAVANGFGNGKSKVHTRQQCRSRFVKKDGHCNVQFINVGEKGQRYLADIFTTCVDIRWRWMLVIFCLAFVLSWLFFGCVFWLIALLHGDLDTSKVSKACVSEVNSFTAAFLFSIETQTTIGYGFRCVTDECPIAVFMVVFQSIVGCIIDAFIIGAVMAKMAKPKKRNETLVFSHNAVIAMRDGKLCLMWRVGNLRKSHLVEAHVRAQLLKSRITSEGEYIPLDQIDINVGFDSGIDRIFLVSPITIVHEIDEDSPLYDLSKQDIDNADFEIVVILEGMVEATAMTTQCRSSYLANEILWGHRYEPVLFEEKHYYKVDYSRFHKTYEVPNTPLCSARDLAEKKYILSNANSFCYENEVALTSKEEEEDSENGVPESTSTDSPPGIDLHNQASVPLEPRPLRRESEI
# TRPC4 PAM: allosterically enhances the mouse TRPC4 cation channel; Q9QUQ5; HEK293 TRPC4beta/mu-opioid, DAMGO EC20, Fluo-4 Ca2+ flux; hits give high values; actives 0.42% (n = 310,000); B-score at 10 µM; AID 2227;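 active = B-score of calcium response area above 5 SD of library B-scores, with initial fluorescence ratio within 5 SD of library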
# TRPC4 inh: inhibitors of mouse TRPC4 channel | AID 2247 | HEK293 TRPC4beta/mu-opioid, DAMGO-evoked Fluo4 calcium flux; hits give low values | actives 0.39% (n = 300,000) | Q9QUQ5 | B-score at 10 µM;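 active = B-score over 3 SD under the library average, no early fluorescence shift, positive overall ratio signal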
#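 Assay system: TRPC4beta/mu-opioid receptor HEK293 cell line; compound dosing: single concentration per test compound; detection: Fluo4 Ca2+ flux fluorescence; evaluation: per-well B score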
# TRPC6 activator: activators of mouse TRPC6 channel; actives 0.13% (n = 310,000); HEK293-TRPC6 membrane potential dye fluorescence; hits give high values; B-score at 10 µM; Q61143;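 active = B-score of the integrated fluorescence ratio above library mean plus 3 SD, and starting fluorescence ratio within library mean plus 5 SD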;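 also: higher score means more depolarization so channel activation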
# TRPC4 agonist: opens the mouse TRPC4 cation channel; Q9QUQ5; HEK293 TRPC4beta/mu-opioid, Fluo4 calcium fluorescence; hits give high values; B-score at 10 µM; actives 0.49% (n = 310,000);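 active = B-score above 5 SD of library B-scores, and initial fluorescence ratio not above library mean plus 5 SD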;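 also: positive B-score marks a calcium rise read as TRPC4 activation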
#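 Assay system: HEK293 stable line with TRPC4beta plus mu-opioid receptor. Times: dye 45 min RT, read 110 s. Measured by: kinetic Fluo4 calcium fluorescence. Measure: B score of integrated ratio. Controls: assay buffer as low control, maximal DAMGO as high control.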
# TRPC4 sel inh 2: second selectivity test of TRPC6 inhibitors: effect on mouse TRPC4; actives 42% (n = 920); HEK293 TRPC4/MOR, membrane potential dye fluorescence; channel activated by saturating DAMGO dose; shares compounds with TRPC6 inh; inhibition, % at 10 µM;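 active = compounds whose fluorescence signal differed from control wells by over 3 SD, either direction, in both duplicate plates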
# TRPC4 spec: tests whether TRPC6 inhibitors also affect mouse TRPC4; shares compounds with TRPC6 inh; HEK293 TRPC4/mu-opioid, membrane potential fluorescence; activity change, negative = inhibition, % at 10 µM; actives 61% (n = 920);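 active = rise or fall in signal beyond 3 SD of buffer-only wells in both replicate plates, either sign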;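 also: integrated kinetic ratio of fluorescence range over baseline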
# HEK293 MPD ctr 2-1: parental HEK293 nonspecific activity of TRPC6 inhibitors, second screen. AID 2779. signal change vs control, % at 10 µM. parental HEK293 membrane potential dye fluorescence; maximal acetylcholine challenge after compound addition. actives 31% (n = 920). shares compounds with TRPC6 inh;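 active = membrane potential signal moving either way by over 3 SD of the maximum-effect control, in both duplicate plates, meaning non-specific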
# HEK293 MPD ctr-1: checks TRPC6 inhibitor effects in parental HEK293 cells. parental HEK293 membrane potential dye fluorescence. shares compounds with TRPC6 inh. actives 60% (n = 920). AID 2780. membrane potential signal change, % at 10 µM;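 active = membrane potential signal shifting up or down by more than 3 SD of buffer-only wells, on both duplicate plates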
# HEK293 MPD ctr-2: parental HEK293 nonspecific activity of TRPC6 modulators | shares compounds with TRPC6 inh | membrane potential dye fluorescence | membrane potential signal change, % at 10 µM | actives 51% (n = 2,400);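 active = membrane potential signal moves up or down beyond 5 SD from buffer-only wells, on both duplicate plates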
# HEK293 MPD ctr 2-2: second check of TRPC6 modulator effects in parental HEK293 cells. shares compounds with TRPC6 inh. inhibition, % at 10 µM. actives 14% (n = 2,400). membrane potential dye fluorescence; after compound, maximal acetylcholine stimulation;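 active = membrane potential signal drops by more than 5 SD from the mean control signal, in both duplicate plates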
# TRPC4/MOR mod: selectivity of TRPC6 modulators against mouse TRPC4; percent change from control (negative = decrease, positive = increase), % at 10 µM; actives 69% (n = 2,400); shares compounds with TRPC6 inh; HEK293 TRPC4/mu-opioid, membrane potential fluorescence; AID 488927;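 active = membrane potential signal moved up or down beyond 5 SD of buffer control wells, in both duplicate plates, actives on both sides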
# TRPC4/MOR inh 2: mouse TRPC4 off-target activity of TRPC6 modulators, second screen; HEK293 TRPC4/mu-opioid, membrane potential dye fluorescence; stimulated with maximal-effect DAMGO; shares compounds with TRPC6 inh; actives 55% (n = 2,400); inhibition, % at 10 µM;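 active = drop in membrane potential signal beyond 5 SD of the control wells in both duplicate plates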;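 also: TRPC4 counter screen for TRPC6 hits run under conditions tuned for TRPC6 not TRPC4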
# TRPC6 inh conf: mouse TRPC6 inhibitor confirmation | actives 43% (n = 3,300) | AID 488960 | inhibition, % at 10 µM | HEK293-TRPC6, membrane potential dye, ACh-evoked depolarization | shares compounds with TRPC6 inh;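 active = fluorescence ratio falls more than 5 SD below the full-stimulation control mean, in both duplicate runs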;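 also: integrated fluorescence ratio of peak minus minimum over baseline after agonist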
# TRPC6 act confirm: mouse TRPC6 activator confirmation; shares compounds with TRPC6 inh; HEK293-TRPC6 membrane potential dye fluorescence, FDSS; activation, % at 10 µM; actives 11% (n = 2,800); AID 488961;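 active = ratio signal rise beyond 5 SD above unstimulated control wells' mean, seen in both duplicate runs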
# Numbers stand for hits; 0 = inactive; - = no result given; + = active, no number.
SMILES,TRPC6 inh,Kir21 block,TRPC4 PAM,TRPC4 inh,TRPC6 activator,TRPC4 agonist,HEK293 MPD ctr-2,HEK293 MPD ctr 2-2,TRPC4/MOR mod,TRPC4/MOR inh 2,TRPC6 inh conf,TRPC6 act confirm,others
COc1cccc(NC(=O)CN(C)C(=O)c2ccc(OCc3ccccc3)c(OC)c2)c1,0,0,0,0,0,0,-,-,-,-,-,-,
N=c1n(Cc2ccccc2)c2ccccc2n1CC(O)COc1ccccc1 (stereo unspecified),-9.91,-7.14,0,0,0,56,-,-,-,-,63.0%,-,TRPC4 sel inh 2=-6.5%;TRPC4 spec=56.0%;HEK293 MPD ctr 2-1=0;HEK293 MPD ctr-1=13.7%
CSc1ccccc1C(=O)NCC(c1ccco1)N(C)C (stereo unspecified),0,0,0,0,0,0,-,-,-,-,-,-,
CCOC(=O)c1cnc2c(C(=O)OC)cccc2c1NCCN1CCOCC1,-5,0,0,0,0,0,137.0%,0,20.5%,47.0%,48.0%,-,
CCOC(=O)c1c(C)n(-c2ccc(C)cc2)c2ccc(O)c(CN(C)C)c12,-5.7,0,0,0,0,0,-96.5%,0,-18.0%,61.5%,51.0%,0,
O=C(Nc1ccc(F)cc1)C1CCC(CNc2c(N3CCCCC3)c(=O)c2=O)CC1 (stereo unspecified),0,0,0,0,0,0,-,-,-,-,-,-,
COc1cc(/C=C2/SC(=S)N(Cc3ccccc3)C2=O)cc(Cl)c1O,0,0,37,0,75.8,174,+,0,520.5%,0,0,555.0%,
Cn1cnc2cc(NC(=O)c3ccc(Cl)cc3)ccc21,-5.32,0,0,0,0,0,0,0,-11.0%,0,0,0,
CCCCNC(=O)C1c2ccccc2Oc2ccccc21,0,0,0,0,0,0,-,-,-,-,-,-,
C[N+](C)(C)CC/C=C1/c2ccccc2CSc2ccccc21,-5.53,0,0,0,0,0,0,72.0%,0,0,82.5%,0,
CC(C)C[C@H]1CN=C(Nc2ccccc2)N1CCCC1CCCCC1,0,0,0,0,0,0,-,-,-,-,-,-,
O=C(COc1c(Br)cc(Br)c2cccnc12)N1CCCCC1,0,0,0,0,0,0,-,-,-,-,-,-,
CCCCn1c(N)c(N(CCOC)C(=O)c2ccc(C)c(S(=O)(=O)N3CCCCC3)c2)c(=O)[nH]c1=O,-5.8,0,0,0,0,0,0,0,0,0,0,0,
Cc1ccc(O)c(Sc2cc(C)ccc2O)c1,-8.44,0,0,-6,0,0,-,-,-,-,70.9%,0,TRPC4 sel inh 2=0;TRPC4 spec=-13.4%;HEK293 MPD ctr 2-1=0;HEK293 MPD ctr-1=-141.0%
O=C(CCc1nnc2ccc(NCc3ccco3)nn12)Nc1cccc(F)c1,0,0,0,0,0,0,-,-,-,-,-,-,
OC1(c2ccc(F)cc2)CCN(Cc2cccnc2)CC1,0,0,0,0,0,0,-,-,-,-,-,-,
COc1ccc(CCNC(C)=O)cc1,0,0,0,0,0,0,-,-,-,-,-,-,
COc1cc([N+](=O)[O-])ccc1NC(=O)Nc1cnccn1,-5.51,0,0,0,0,0,0,0,76.5%,90.5%,58.5%,-,
Cc1cc(NCCNC2=CC(=O)CCC2)nc2ccccc12,-5.47,0,0,0,0,0,-167.5%,0,-27.0%,31.0%,0,0,
O=C(Nc1nc(=S)ss1)c1ccc(Cl)cc1Cl,-7.07,0,0,0,0,0,0,0,0,0,0,0,
COc1ccc2nc(SCC(N)=O)[nH]c2c1,0,0,0,0,0,0,-,-,-,-,-,-,
C=CCc1cccc2cc(C(=O)N(CC)CC)c(=O)oc12,0,0,0,0,0,0,-,-,-,-,-,-,
COc1cccc(C2CC(c3cccs3)=NN2S(C)(=O)=O)c1 (stereo unspecified),0,0,0,0,0,0,-,-,-,-,-,-,
O=S(=O)(Nc1nc2ccccc2nc1Nc1ccc(N2CCOCC2)cc1)c1cc(Cl)ccc1Cl,-6.7,0,0,0,0,0,-,-,-,-,0,0,TRPC4 sel inh 2=78%;TRPC4 spec=-10%;HEK293 MPD ctr 2-1=0;HEK293 MPD ctr-1=-241%
CCCCCC(=O)Nc1cc(N(C)C)nc2ccccc12,-5.4,0,0,0,0,0,0,0,-10%,48%,0,0,
SMILES,TRPC6 inh,Kir21 block,TRPC4 PAM,TRPC4 inh,TRPC6 activator,TRPC4 agonist,HEK293 MPD ctr-2,HEK293 MPD ctr 2-2,TRPC4/MOR mod,TRPC4/MOR inh 2,TRPC6 inh conf,TRPC6 act confirm,others
COc1cccc(CNc2ncn[nH]2)c1OCc1ccc(F)cc1,0,0,0,0,0,0,-,-,-,-,-,-,
Cc1cccc(C(=O)NN2C(=O)C3C(c4ccccc4)C=CC(c4ccccc4)C3C2=O)c1 (stereo unspecified),-5,0,0,0,0,0,0,0,0,0,0,0,
COc1cc(O)c(C(CCN2CCCC(C)C2)c2ccc(N(C)C)cc2)c(OC)c1 (stereo unspecified),-7,0,0,0,0,0,-,-,-,-,0,0,TRPC4 sel inh 2=61.5%;TRPC4 spec=0;HEK293 MPD ctr 2-1=0;HEK293 MPD ctr-1=0
CC1=C(C)CC(C(=O)N2CCN(C/C=C/c3ccccc3)CC2)C(C(=O)O)C1 (stereo unspecified),0,0,0,0,0,0,-,-,-,-,-,-,
CCN(c1ccccc1)S(=O)(=O)c1cccc(C(=O)N2CCN(S(=O)(=O)c3ccccc3)CC2)c1,-11,0,0,0,0,0,-,-,-,-,0,-,TRPC4 sel inh 2=0;TRPC4 spec=0;HEK293 MPD ctr 2-1=0;HEK293 MPD ctr-1=0
O=C1CC(NS(=O)(=O)c2cccs2)CN1c1cccc(F)c1 (stereo unspecified),0,0,0,0,0,0,-,-,-,-,-,-,
N#CCOC(=O)[C@H](Cc1c[nH]c2ccccc12)NS(=O)(=O)c1ccc(Cl)cc1,0,0,0,0,0,0,-,-,-,-,-,-,

# Screening results as filed in PubChem BioAssay.
